Results from different studies.
Compare with care: the assays were run in different laboratories.

| Compound | target or system | test | test system | setting | quantity | result |
| --- | --- | --- | --- | --- | --- | --- |
| CCNCCCn1c2c(c3cc(OC)c(OC)cc3c1=O)C(=O)c1cc3c(nc1-2)OCO3 | TC-71 | cell growth or viability, MTS | – | 72 h | IC50 | 122 nM |
| C=CC(=O)NC1CCN(c2ncc3ncnc(Nc4ccc(Oc5ccc6c(c5)ncn6C)c(C)c4)c3n2)CC1 | AU565 | cell growth or viability | – | – | EC50 | 20.8 nM |
| COc1cc2c3c(n(CCCN4CCOCC4)c(=O)c2cc1OC)-c1nc2c(cc1C3=O)OCO2 | RPMI-8226 | cell growth or viability, MTS | – | 72 h | IC50 | 905 nM |
| C=C/C=C(\C)CC[C@@H]1C[C@@H](O)CC(=O)O1 | Bacillus cereus | microbial growth, broth dilution | ATCC10876 | – | MIC | 128 µg/mL |
| CC(=O)OCC1=C(C(=O)O)N2C(=O)[C@@H](NC(=O)Cc3cccs3)[C@H]2SC1 | Salmonella enterica | microbial growth, broth dilution | TYPHIMURIUM | – | MIC | < 127 µg/mL |
| O=C(O)c1cn(C2CC2)c2cc(N3CCNCC3)c(F)cc2c1=O | Salmonella enterica | microbial growth | ATCC13311 | – | MIC | 4 µM |
| O=C(O)c1cn(C2CC2)c2cc(N3CCNCC3)c(F)cc2c1=O | Salmonella enterica | microbial growth, broth dilution | TYPHIMURIUM | – | MIC | 0.03 µM |
| CC(C)C[C@@H]1NC(=O)[C@@H](N(C)C(=O)[C@H](CC2CCC2)NC(=O)[C@@H]2C[C@@H](F)CN2C(=O)C2(C(F)(F)F)CC(F)(F)C2)CCCCNC(=O)C2(CC2)NC(=O)[C@H](Cc2cc(Cl)ccc2Cl)N(C)C1=O | NCI-H69 | cell growth or viability, MTT | – | 5 days | GI50 | 13 nM |
